Experimental data taken from ChEMBL document CHEMBL5131524, “Design and Synthesis of Tranylcypromine-Derived LSD1 Inhibitors with Improved hERG and Microsomal Stability Profiles” (ACS Med Chem Lett, 2022).

Tests used:
hERG (KCNH2) = hERG (KCNH2) (Homo sapiens, UniProt Q12809); assay: Inhibition of human ERG expressed in human HEK293 cells at 10 uM for 2 mins by whole-cell patch-clamp system; type: toxicity, cell-based; conditions: HEK293 cells expressing human ERG
How it was run: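 hERG inhibition was measured by automated patch clamp in HEK293 cells expressing hERG. Values are the mean of three independent experiments.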

[1] = Metabolic stability in human liver microsomes assessed as compound remaining and measured after 60 mins in presence of beta-NADPH by liquid chromatography tandem mass spectrometry analysis; type: ADME, Microsome; conditions: read-out: Stability
How it was run: (§1)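 Percent of compound remaining after 60 min incubation with liver microsomes of each species (human, rat, mouse). Values are the mean of three independent experiments.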

[2] = Metabolic stability in rat liver microsomes assessed as compound remaining and measured after 60 mins in presence of beta-NADPH by liquid chromatography tandem mass spectrometry analysis; type: ADME, Microsome; conditions: read-out: Stability; how it was run: as §1
[3] = Metabolic stability in mouse liver microsomes assessed as compound remaining and measured after 60 mins in presence of beta-NADPH by liquid chromatography tandem mass spectrometry analysis; type: ADME, Microsome; conditions: read-out: Stability; how it was run: as §1
[4] = target: T1, Amine oxidase [flavin-containing] A (Homo sapiens, UniProt P21397); assay: Inhibition of MAO-A (unknown origin) using tyramine as substrate and measured after 10 mins by peroxidase-coupled reaction method
T1 sequence (P21397 whole entry): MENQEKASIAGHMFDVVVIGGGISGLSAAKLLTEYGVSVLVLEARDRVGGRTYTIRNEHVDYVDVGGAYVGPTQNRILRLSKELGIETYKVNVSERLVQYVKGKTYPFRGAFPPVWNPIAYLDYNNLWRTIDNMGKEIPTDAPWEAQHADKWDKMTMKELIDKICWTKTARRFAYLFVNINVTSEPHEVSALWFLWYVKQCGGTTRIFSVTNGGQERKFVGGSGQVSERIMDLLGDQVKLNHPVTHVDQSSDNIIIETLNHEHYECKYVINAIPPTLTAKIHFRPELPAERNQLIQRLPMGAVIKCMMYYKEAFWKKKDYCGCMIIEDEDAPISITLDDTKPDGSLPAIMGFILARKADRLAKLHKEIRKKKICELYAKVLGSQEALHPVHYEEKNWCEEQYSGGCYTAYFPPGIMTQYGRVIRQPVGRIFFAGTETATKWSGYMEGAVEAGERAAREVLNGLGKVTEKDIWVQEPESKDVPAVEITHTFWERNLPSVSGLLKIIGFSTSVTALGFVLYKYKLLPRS

[5] = target: T2, Amine oxidase [flavin-containing] B (Homo sapiens, UniProt P27338); assay: Inhibition of MAO-B (unknown origin) using tyramine as substrate and measured after 10 mins by peroxidase-coupled reaction method
T2 sequence (P27338 whole entry): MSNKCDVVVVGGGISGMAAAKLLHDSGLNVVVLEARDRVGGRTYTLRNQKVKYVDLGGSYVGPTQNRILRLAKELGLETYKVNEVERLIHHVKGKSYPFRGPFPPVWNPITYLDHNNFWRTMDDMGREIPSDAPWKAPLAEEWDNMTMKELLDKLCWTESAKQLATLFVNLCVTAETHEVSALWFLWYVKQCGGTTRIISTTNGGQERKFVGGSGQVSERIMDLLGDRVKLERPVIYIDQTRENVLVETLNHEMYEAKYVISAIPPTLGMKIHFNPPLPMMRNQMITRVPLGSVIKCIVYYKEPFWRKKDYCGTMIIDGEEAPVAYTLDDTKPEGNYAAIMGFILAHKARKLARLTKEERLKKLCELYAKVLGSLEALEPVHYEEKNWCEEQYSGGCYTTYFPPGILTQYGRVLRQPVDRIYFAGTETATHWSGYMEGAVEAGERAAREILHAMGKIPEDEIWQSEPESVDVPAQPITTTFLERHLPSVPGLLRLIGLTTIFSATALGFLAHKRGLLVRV

[6] = AUC (0-infinity) in ICR mouse at 10 mg/kg, ip; type: ADME, organism-based; parameters: time infinity, dose 10 mg/kg, route ip; conditions: in vivo
How it was run: (§2)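 Single intraperitoneal injection, 10 mg/5 mL per kilogram, to male ICR mice aged eight weeks (n = 3). Serum concentration–time profiles were measured, giving AUC0–∞ […], Cmax, Tmax and serum half-life.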

[7] = Cmax in ICR mouse serum at 10 mg/kg, ip; type: ADME, organism-based; parameters: dose 10 mg/kg, route ip; how it was run: as §2
[8] = Tmax in ICR mouse serum at 10 mg/kg, ip; type: ADME, organism-based; how it was run: as §2
[9] = Half life in ICR mouse serum at 10 mg/kg, ip; type: ADME, organism-based; how it was run: as §2

hERG (KCNH2), sequence (Q12809 whole entry): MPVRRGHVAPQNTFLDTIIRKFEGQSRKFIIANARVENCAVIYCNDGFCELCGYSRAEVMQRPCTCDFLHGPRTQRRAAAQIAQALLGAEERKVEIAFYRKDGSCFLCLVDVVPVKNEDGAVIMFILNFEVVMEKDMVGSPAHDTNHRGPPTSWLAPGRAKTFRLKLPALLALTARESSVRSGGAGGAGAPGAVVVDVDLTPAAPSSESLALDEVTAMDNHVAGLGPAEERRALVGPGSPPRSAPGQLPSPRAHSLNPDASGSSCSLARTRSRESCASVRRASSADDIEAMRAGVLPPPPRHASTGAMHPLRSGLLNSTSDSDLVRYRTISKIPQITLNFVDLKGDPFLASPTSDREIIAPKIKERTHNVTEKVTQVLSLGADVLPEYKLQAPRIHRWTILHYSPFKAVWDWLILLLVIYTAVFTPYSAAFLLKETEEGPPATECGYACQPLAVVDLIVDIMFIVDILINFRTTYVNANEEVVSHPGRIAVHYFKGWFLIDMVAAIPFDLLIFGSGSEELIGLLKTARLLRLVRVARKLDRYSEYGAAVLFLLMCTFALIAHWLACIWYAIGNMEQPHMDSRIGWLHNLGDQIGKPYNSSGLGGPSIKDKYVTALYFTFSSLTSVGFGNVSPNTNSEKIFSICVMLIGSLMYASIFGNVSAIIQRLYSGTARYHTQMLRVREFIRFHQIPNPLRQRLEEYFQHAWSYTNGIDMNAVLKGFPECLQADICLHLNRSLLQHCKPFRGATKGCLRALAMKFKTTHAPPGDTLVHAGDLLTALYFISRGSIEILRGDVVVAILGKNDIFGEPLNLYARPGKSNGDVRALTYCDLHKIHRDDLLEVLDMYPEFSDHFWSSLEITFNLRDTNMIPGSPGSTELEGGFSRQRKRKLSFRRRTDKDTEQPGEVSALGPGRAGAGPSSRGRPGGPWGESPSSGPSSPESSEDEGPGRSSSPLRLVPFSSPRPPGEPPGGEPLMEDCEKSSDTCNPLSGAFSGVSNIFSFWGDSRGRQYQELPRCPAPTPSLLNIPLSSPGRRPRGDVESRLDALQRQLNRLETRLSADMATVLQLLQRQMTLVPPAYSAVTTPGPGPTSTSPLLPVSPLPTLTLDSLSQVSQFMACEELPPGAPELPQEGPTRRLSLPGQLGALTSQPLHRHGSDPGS

SMILES	remaining at 1 h [1]	remaining at 1 h [2]	remaining at 1 h [3]	inhibition at 2 min, 10 µM (hERG (KCNH2))	other results
COCCN1CCN(C(=O)CNC2CC2c2cc(F)cc(F)c2OCc2cc[nH]n2)CC1 (configuration not stated)				8%	
COCCN1CCN(C(=O)CNC2CC2c2cc(F)cc(F)c2OCCc2ccc(F)cc2)CC1 (configuration not stated)				> 100%	
COCCN1CCN(C(=O)CNC2CC2c2cc(F)cc(F)c2OCc2cccnc2F)CC1 (configuration not stated)				21%	
CN1CCN(C(=O)CNC2CC2c2cc(F)cc(F)c2OCc2ccccc2)CC1 (racemic)				51%	AUC(0-inf) [6]: 0.98 µM·h; Cmax [7]: 960 nM; Tmax [8]: 15 min; half-life [9]: 57 min
COCCN1CCN(C(=O)CNC2CC2c2cc(F)cc(F)c2OCc2ccccc2)CC1 (configuration not stated)				50%	
COCCN1CCN(C(=O)CNC2CC2c2cc(F)cc(F)c2OCCc2ccccc2)CC1 (configuration not stated)				76%	
COCCN1CCN(C(=O)CNC2CC2c2cc(F)cc(F)c2OCc2ccnc(F)c2)CC1 (configuration not stated)				46%	
COCCN1CCN(C(=O)CNC2CC2c2cc(F)cc(F)c2OCc2cnn(C)c2)CC1 (configuration not stated)				14%	

The next lines start with results.

remaining at 1 h [1]	remaining at 1 h [2]	remaining at 1 h [3]	SMILES	inhibition at 2 min, 10 µM (hERG (KCNH2))	other results
41%	20%	42%	O=C(CNC1CC1c1cc(F)cc(F)c1OCc1cccnc1F)N1CCC2(CCCN2)CC1 (configuration not stated)	62%	
38%	62%	62%	O=C(CN[C@H]1C[C@@H]1c1cc(F)cc(F)c1OCc1cccnc1F)N1CCC2(CCNC2)CC1		Ki [4]: > 250 µM; Ki [5]: > 250 µM; AUC(0-inf) [6]: 5.09 µM·h; Cmax [7]: 3030 nM; Tmax [8]: 30 min; half-life [9]: 234 min
0%	24%	25%	O=C(CNC1CC1c1cc(F)cc(F)c1OCc1cccnc1F)N1CCC(N2CC3CCC(C2)N3)CC1 (configuration not stated)	23%	
0%	0%	0%	O=C(CNC1CC1c1cc(F)cc(F)c1OCc1cccnc1F)N1CCC(N2CC3CCC(C2)O3)CC1 (configuration not stated)	32%	
45%	55%	73%	O=C(CN[C@@H]1C[C@H]1c1cc(F)cc(F)c1OCc1cccnc1F)N1CCC2(CCNC2)CC1		Ki [4]: > 250 µM; Ki [5]: > 250 µM
44%	56%	73%	O=C(CNC1CC1c1cc(F)cc(F)c1OCc1cccnc1F)N1CCC2(CCNC2)CC1 (configuration not stated)	10%	
